ChEMBL document CHEMBL4393705, “New chalcone-sulfonamide hybrids exhibiting anticancer and antituberculosis activity” (Eur J Med Chem, 2019)
Converted amounts (≈) assume the structure as drawn.

Legend:
[1] = system: Mycobacterium tuberculosis; assay: Antitubercular activity against Mycobacterium tuberculosis H37Rv ATCC27294 measured after 2-3 weeks by agar dilution SPOTi assay; type: functional; details: H37Rv ATCC 27294
Outline: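 Agar dilution SPOTi on Middlebrook 7H10 with 0.5% glycerol and 10% OADC. Final compound levels 50, 20, 10, 5, 2 mg/L, added from DMSO dilutions. 2 µL of a 10^6 CFU/mL inoculum from a 4-week Löwenstein-Jensen culture spotted per well, incubated 2-3 weeks at 37°C. MIC is the lowest concentration with no visible growth. Repeated on a separate day; isoniazid was the reference.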

[2] = system: Staphylococcus aureus; assay: Antibacterial activity against Staphylococcus aureus measured every 120 mins for 36 hrs by LB broth two-fold serial dilution method; type: functional
Outline: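 Panel of 12 laboratory and clinical S. aureus strains with varied drug-susceptibility patterns. Compounds were two-fold serially diluted in LB broth from a maximum of 32 mg/L. Growth was followed by OD600 every 120 min for 36 h. Vancomycin was the positive control, and runs were in duplicate.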

[3] = system: K562; assay: Anticancer activity against human K562 cells assessed as tumour cell growth at 10 uM after 48 hrs by SRB assay relative to control; type: functional
Outline: (§1)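 NCI 60-line primary screen at a single 10 μM dose in RPMI-1640 with 5% FBS and 2 mM L-glutamine. Cells were preincubated 24 h at 37 °C in 5% CO₂, with time-zero plates fixed with TCA. Compounds (DMSO, diluted in gentamicin medium) were incubated 48 h, then cells TCA-fixed and stained with 0.4% SRB (A515). Growth percent was derived from time-zero, control and treated absorbances.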

[4] = system: NIH3T3; assay: Cytotoxicity against mouse 3T3 cells assessed as cell viability measured after 48 hrs by MTT assay; type: cell-based; details: nih3t3, 48 h
Outline: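 3T3 fibroblasts in DMEM with 10% FBS and penicillin-streptomycin, seeded at 10^4 cells/well 24 h prior. Exposed 48 h to two-fold serial dilutions from a 100 mg/mL DMSO stock. MTT (5 mg/mL in PBS) added for 1.5 h, formazan dissolved in DMSO, read at 530 nm. Duplicate runs on different days. Value interpolated between DMSO (100%) and cycloheximide (0%) controls.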

[5] = system: SR; assay: Anticancer activity against human SR cells assessed as tumour cell growth at 10 uM after 48 hrs by SRB assay relative to control; type: functional; outline: as §1
[6] = system: Mycolicibacterium smegmatis; assay: Antibacterial activity against Mycobacterium smegmatis MC2 155 measured after 48 hrs by agar dilution SPOTi assay; type: functional; details: MC2 155, 48 h
Outline: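 SPOTi agar dilution on Middlebrook 7H10 without OADC. Cells were passaged in Middlebrook 7H9 and then spotted. Compounds were tested at 100, 50, 20, 10 and 5 mg/L, with kanamycin as positive control. Plates were incubated 48 h at 37°C. MIC was taken as the lowest concentration with no visible growth.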

[7] = Selectivity index, ratio of LC50 for mouse 3T3 cells to MIC for Mycobacterium tuberculosis H37Rv ATCC27294; type: toxicity; details: read-out: Selectivity Index
[8] = system: HCT-116; assay: Anticancer activity against human HCT116 cells assessed as tumour cell growth at 10 uM after 48 hrs by SRB assay relative to control; type: functional; outline: as §1
[9] = system: M14; assay: Anticancer activity against human M14 cells assessed as tumour cell growth at 10 uM after 48 hrs by SRB assay relative to control; type: functional; outline: as §1
[10] = system: HL-60; assay: Anticancer activity against human HL60 cells assessed as tumour cell growth at 10 uM after 48 hrs by SRB assay relative to control; type: functional; outline: as §1

Structure (SMILES) | MIC [1] [µM] | MIC [2] [µM] | Activity [3] [%] | LC50 [4] [µM] | Activity [5] [%] | MIC [6] [µM] | selectivity ratio [7] | Activity [8] [%] | Activity [9] [%] | Activity [10] [%]
COc1ccc(/C=C/C(=O)c2ccc(OC)c(S(N)(=O)=O)c2)cc1 | > 144 | > 57 | 38.78 | 96 | 28.1 | > 175 |  |  |  | 
COc1ccc(C(=O)/C=C/c2ccccc2)cc1S(=O)(=O)Nc1c(N)nc(SC)[nH]c1=O | 42 (≈ 19.8 µg/mL) | > 57 | 35.63 | 17 |  | > 175 | 0.4 | 35.18 |  | 
COc1ccc(C(=O)/C=C/c2cc(OC)c(OC)c(OC)c2)cc1S(=O)(=O)Nc1c(N)nc(SC)[nH]c1=O | > 89 | > 57 |  | 2.1 |  | > 175 |  |  |  | 
COc1ccc(C(=O)/C=C/c2ccc3c(c2)OCO3)cc1S(N)(=O)=O | > 138 | > 57 | 44.59 | 132 |  | > 175 |  | 19.22 |  | 
COc1ccc(C(=O)/C=C/c2ccc3c(c2)OCO3)cc1S(=O)(=O)Nc1c(N)nc(SC)[nH]c1=O | > 97 | > 57 | 53.79 | 7.1 |  | > 175 |  | 18.36 |  | 
COc1ccc(C(C)=O)cc1S(=O)(=O)Nc1c(N)nc(SC)[nH]c1=O | > 130 | > 57 |  | > 1600 |  | > 175 |  |  | 94.85 | 
COc1ccc(C(=O)/C=C/c2ccc(C)cc2)cc1S(=O)(=O)Nc1c(N)nc(SC)[nH]c1=O | 41 (≈ 19.9 µg/mL) | > 57 | 38.79 | 7.2 |  | > 175 | 0.18 | 10.78 |  | 
COc1ccc(C(=O)/C=C/c2ccccc2)cc1S(N)(=O)=O | 16 (≈ 5.08 µg/mL) | > 57 | 7.9 | 7.7 |  | > 175 | 0.48 |  |  | 
COc1ccc(C(=O)/C=C/c2cc(OC)c(OC)c(OC)c2)cc1S(N)(=O)=O | > 123 | > 57 |  | 2.4 |  | > 175 |  |  |  | 
COc1ccc(/C=C/C(=O)c2ccc(OC)c(S(=O)(=O)Nc3c(N)nc(SC)[nH]c3=O)c2)cc1 | > 100 | > 57 | 54.26 | 6.5 |  | > 175 |  | 24.01 |  | 
COc1ccc(C(=O)/C=C/c2ccc(C)cc2)cc1S(N)(=O)=O | 30 (≈ 9.94 µg/mL) | > 57 | 3.04 | 4.3 |  | > 175 | 0.14 |  |  | 
COc1ccc(C(C)=O)cc1S(N)(=O)=O | > 218 | > 57 |  | > 2700 |  | > 175 |  |  |  | 74.74
C[C@@H]1C[C@@H]([C@H](O)CC2CC(=O)NC(=O)C2)C(=O)[C@@H](C)C1 [CYCLOHEXIMIDE] |  |  |  | < 2.2 |  |  |  |  |  | 
NNC(=O)c1ccncc1 [ISONIAZID] | 0.36 (≈ 0.0494 µg/mL) |  |  |  |  |  |  |  |  | 
